According to ChEMBL document CHEMBL3526053, “Species-dependent uptake of glycylsarcosine but not oseltamivir in Pichia pastoris expressing the rat, mouse, and human intestinal peptide transporter PEPT1” (Drug Metab Dispos, 2012):
One block for each molecule: values may come before it. Non-standard residues stand in square brackets, D forms with d. Residues, ends and D or L forms follow the SMILES beside them. Sar = CNCC(=O)O

Experiments:
[1] = target: T1, Solute carrier family 15 member 1 (Oryctolagus cuniculus, UniProt P36836); assay: Drug uptake in Xenopus laevis oocytes expressing rabbit PEPT1 measured at pH 5.5 and -60 mV by two-electrode voltage-clamp electrophysiology; assay type: ADME, cell-based
T1 sequence (P36836 whole entry): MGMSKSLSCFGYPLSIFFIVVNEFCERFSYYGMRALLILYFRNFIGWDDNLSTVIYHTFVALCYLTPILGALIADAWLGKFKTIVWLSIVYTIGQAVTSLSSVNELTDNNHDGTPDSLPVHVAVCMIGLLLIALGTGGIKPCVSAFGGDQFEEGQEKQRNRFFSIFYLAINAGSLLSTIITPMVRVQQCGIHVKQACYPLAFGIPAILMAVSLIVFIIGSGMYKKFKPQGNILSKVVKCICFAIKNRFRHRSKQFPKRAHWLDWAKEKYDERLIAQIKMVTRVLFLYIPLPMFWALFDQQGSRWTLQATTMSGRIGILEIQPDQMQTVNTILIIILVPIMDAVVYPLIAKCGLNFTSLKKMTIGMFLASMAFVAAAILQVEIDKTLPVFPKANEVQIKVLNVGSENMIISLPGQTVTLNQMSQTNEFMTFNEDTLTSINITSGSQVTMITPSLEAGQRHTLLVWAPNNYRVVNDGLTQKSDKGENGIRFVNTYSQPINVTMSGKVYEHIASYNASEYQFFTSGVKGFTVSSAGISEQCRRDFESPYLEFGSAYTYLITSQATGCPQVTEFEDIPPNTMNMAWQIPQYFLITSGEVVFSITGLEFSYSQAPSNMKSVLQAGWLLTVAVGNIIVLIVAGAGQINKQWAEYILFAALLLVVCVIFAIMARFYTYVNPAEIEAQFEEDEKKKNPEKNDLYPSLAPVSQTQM

[2] = system: PEPT1; assay: Drug uptake in CHO cells expressing pig PEPT1 measured at pH 6; assay type: ADME, cell-based, Sus scrofa; conditions: CHO cells expressing pig PEPT1, pH 6
[3] = system: PEPT1; assay: Drug uptake in human HeLa cells expressing monkey PEPT1 measured at pH 6; assay type: ADME, cell-based, Macaca mulatta; conditions: rhesus monkey, HeLa cells expressing monkey PEPT1, pH 6
[4] = system: PEPT1; assay: Ratio of Km for human recombinant PEPT1 expressed in Pichia pastoris GS115 to Km for mouse recombinant PEPT1 expressed in Pichia pastoris GS115; assay type: ADME; conditions: not told
[5] = system: PEPT1; assay: Drug uptake in CHO cells expressing chicken PEPT1 measured at pH 6; assay type: ADME, cell-based, Gallus gallus; conditions: CHO cells expressing chicken PEPT1, pH 6
[6] = system: PEPT1; assay: Drug uptake in Xenopus laevis oocytes expressing salmon PEPT1 measured at pH 6.5 and -60 mV by two-electrode voltage-clamp electrophysiology; assay type: ADME, cell-based; conditions: salmonidae, Xenopus laevis oocytes expressing salmon PEPT1, pH 6.5
[7] = Ratio of Km for human recombinant PEPT1 expressed in Pichia pastoris GS115 to Km for rat recombinant PEPT1 expressed in Pichia pastoris GS115; assay type: ADME
[8] = system: PEPT1; assay: Drug uptake in Xenopus laevis oocytes expressing chicken PEPT1 measured at pH 6 and -60 mV by two-electrode voltage-clamp electrophysiology; assay type: ADME, cell-based, Gallus gallus; conditions: Xenopus laevis oocytes expressing chicken PEPT1, pH 6
[9] = system: PEPT1; assay: Drug uptake in Xenopus laevis oocytes expressing sheep PEPT1 measured at pH 5.5 and -60 mV by two-electrode voltage-clamp electrophysiology; assay type: ADME, cell-based, Ovis aries; conditions: Xenopus laevis oocytes expressing sheep PEPT1, pH 5.5
[10] = substrate: CN(CC(=O)O)C(=O)CN; assay: Drug uptake in human HeLa cells expressing human PEPT1 measured at pH 6; assay type: ADME, cell-based
[11] = substrate: CN(CC(=O)O)C(=O)CN; assay: Activity at human recombinant PEPT1 expressed in Pichia pastoris GS115 after 30s by dual-channel liquid scintillation counting analysis; assay type: ADME
Procedure, shortened: (§1)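 [3H]GlySar concentration series 0.005-10 mM, 30-s uptake at 24°C in 100 mM potassium phosphate pH 6.5. Cells come from His+Mut+ GS115 transformants induced 20-24 h in methanol medium. Uptake is normalised to OD600. Data are fitted to Michaelis-Menten plus a first-order nonsaturable term (Kd), weighting unity. Parameters are mean ± SE (n=9).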

[12] = substrate: CN(CC(=O)O)C(=O)CN; assay: Activity at rat recombinant PEPT1 expressed in Pichia pastoris GS115 after 30s by dual-channel liquid scintillation counting analysis; assay type: ADME; procedure, shortened: as §1
[13] = substrate: CN(CC(=O)O)C(=O)CN; assay: Drug uptake in Xenopus laevis oocytes expressing rat PEPT1 measured at pH 6; assay type: ADME, cell-based
[14] = substrate: CN(CC(=O)O)C(=O)CN; assay: Drug uptake in Xenopus laevis oocytes expressing mouse PEPT1 measured at pH 5.5 and -60 mV by two-electrode voltage-clamp electrophysiology; assay type: ADME, cell-based
[15] = substrate: CN(CC(=O)O)C(=O)CN; assay: Activity at mouse recombinant PEPT1 expressed in Pichia pastoris GS115 after 30s by dual-channel liquid scintillation counting analysis; assay type: ADME; procedure, shortened: as §1

Km [1]: 1900 µM
Km [2]: 940 µM
Km [3]: 350 µM
Km [5]: 2600 µM
Km [6]: 500 µM
Ratio [7]: 5.4
Km [8]: 470 µM
Km [9]: 610 µM
Molecule: CN(CC(=O)O)C(=O)CN [GLYCYLSARCOSINE] (H-Gly-[Sar]-OH)
selectivity ratio [4]: 2.9

B1: Solute carrier family 15 member 1 (Homo sapiens) (protein)
chain: MGMSKSHSFFGYPLSIFFIVVNEFCERFSYYGMRAILILYFTNFISWDDNLSTAIYHTFVALCYLTPILGALIADSWLGKFKTIVSLSIVYTIGQAVTSVSSINDLTDHNHDGTPDSLPVHVVLSLIGLALIALGTGGIKPCVSAFGGDQFEEGQEKQRNRFFSIFYLAINAGSLLSTIITPMLRVQQCGIHSKQACYPLAFGVPAALMAVALIVFVLGSGMYKKFKPQGNIMGKVAKCIGFAIKNRFRHRSKAFPKREHWLDWAKEKYDERLISQIKMVTRVMFLYIPLPMFWALFDQQGSRWTLQATTMSGKIGALEIQPDQMQTVNAILIVIMVPIFDAVLYPLIAKCGFNFTSLKKMAVGMVLASMAFVVAAIVQVEIDKTLPVFPKGNEVQIKVLNIGNNTMNISLPGEMVTLGPMSQTNAFMTFDVNKLTRINISSPGSPVTAVTDDFKQGQRHTLLVWAPNHYQVVKDGLNQKPEKGENGIRFVNTFNELITITMSGKVYANISSYNASTYQFFPSGIKGFTISSTEIPPQCQPNFNTFYLEFGSAYTYIVQRKNDSCPEVKVFEDISANTVNMALQIPQYFLLTCGEVVFSVTGLEFSYSQAPSNMKSVLQAGWLLTVAVGNIIVLIVAGAGQFSKQWAEYILFAALLLVVCVIFAIMARFYTYINPAEIEAQFDEDEKKNRLEKSNPYFMSGANSQKQM
Km [10]: 290 µM
Km [11]: 860 µM

B2: Solute carrier family 15 member 1 (Rattus norvegicus) (protein)
chain: MGMSKSRGCFGYPLSIFFIVVNEFCERFSYYGMRALLVLYFRNFLGWDDDLSTAIYHTFVALCYLTPILGALIADSWLGKFKTIVSLSIVYTIGQAVISVSSINDLTDHDHDGSPNNLPLHVALSMIGLALIALGTGGIKPCVSAFGGDQFEEGQEKQRNRFFSIFYLAINAGSLLSTIITPILRVQQCGIHSQQACYPLAFGVPAALMAVALIVFVLGSGMYKKFQPQGNIMGKVAKCIRFAIKNRFRHRSKAFPKRNHWLDWAKEKYDERLISQIKIMTKVMFLYIPLPMFWALFDQQGSRWTLQATTMTGKIGTIEIQPDQMQTVNAILIVIMVPIVDAVVYPLIAKCGFNFTSLKKMTVGMFLASMAFVVAAIVQVEIDKTLPVFPSGNQVQIKVLNIGNNDMAVYFPGKNVTVAQMSQTDTFMTFDVDQLTSINVSSPGSPGVTTVAHEFEPGHRHTLLVWGPNLYRVVKDGLNQKPEKGENGIRFVSTLNEMITIKMSGKVYENVTSHSASNYQFFPSGQKDYTINTTEIAPNCSSDFKSSNLDFGSAYTYVIRSRASDGCLEVKEFEDIPPNTVNMALQIPQYFLLTCGEVVFSVTGLEFSYSQAPSNMKSVLQAGWLLTVAIGNIIVLIVAEAGHFDKQWAEYVLFASLLLVVCIIFAIMARFYTYINPAEIEAQFDEDEKKKGVGKENPYSSLEPVSQTNM
Km [12]: 160 µM
Km [13]: 240 µM

B3: Solute carrier family 15 member 1 (Mus musculus) (protein)
chain: MGMSKSRGCFGYPLSIFFIVVNEFCERFSYYGMRALLVLYFRNFLGWDDNLSTAIYHTFVALCYLTPILGALIADSWLGKFKTIVSLSIVYTIGQAVISVSSINDLTDHDHNGSPDSLPVHVALSMVGLALIALGTGGIKPCVSAFGGDQFEEGQEKQRNRFFSIFYLAINGGSLLSTIITPILRVQQCGIHSQQACYPLAFGVPAALMAVALIVFVLGSGMYKKFQPQGNIMGKVAKCIGFAIKNRFRHRSKAYPKREHWLDWAKEKYDERLISQIKMVTKVMFLYIPLPMFWALFDQQGSRWTLQATTMNGKIGAIEIQPDQMQTVNAILIVIMVPIVDAVVYPLIAKCGFNFTSLKKMTVGMFLASMAFVVAAIVQVEIDKTLPVFPGGNQVQIKVLNIGNNNMTVHFPGNSVTLAQMSQTDTFMTFDIDKLTSINISSSGSPGVTTVAHDFEQGHRHTLLVWNPSQYRVVKDGLNQKPEKGENGIRFVNTLNEMVTIKMSGKVYENVTSHNASGYQFFPSGEKQYTINTTAVAPTCLTDFKSSNLDFGSAYTYVIRRASDGCLEVKEFEDIPPNTVNMALQIPQYFLLTCGEVVFSVTGLEFSYSQAPSNMKSVLQAGWLLTVAVGNIIVLIVAGAGHFPKQWAEYILFASLLLVVCVIFAIMARFYTYINPAEIEAQFDEDEKKKGIGKENPYSSLEPVSQTNM
Km [14]: 750 µM
Km [15]: 300 µM
